According to ChEMBL document CHEMBL4689842, “EUbOPEN Chemogenomics Library wave 1” (2021):

Tested on: Fibroblast
Assay: Multiplex assay against human fibroblast
Type: toxicity, cell-based
Summary of the method: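 Cells were classed with CellPathfinder machine-learning gating, first as Hoechst high-intensity objects or normal cells, then (normal cells) as healthy, pyknosed or fragmented nuclei, and finally (pyknosed cells) as mitotic or apoptotic. Staining of live cells at seeding used Hoechst33342, BioTracker Green Microtubule Cytoskeleton Dye, MitoTracker Red and Annexin V Alexa Fluor 680, with imaging on a CQ1 microscope at 37°C and 5% CO2 after compound addition. Tubulin, mitochondrial-mass and membrane-permeability phenotypes are per cents of healthy-nucleus cells.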

[1] = 12 h, 1 µM, compound concentration 1 uM, replicate 1
[2] = 12 h, 1 µM, compound concentration 1 uM, replicate 2
[3] = 12 h, 10 µM, compound concentration 10 uM, replicate 1
[4] = 12 h, 10 µM, compound concentration 10 uM, replicate 2
[5] = 24 h, 1 µM, compound concentration 1 uM, replicate 1
[6] = 24 h, 1 µM, compound concentration 1 uM, replicate 2
[7] = 24 h, 10 µM, compound concentration 10 uM, replicate 1
[8] = 24 h, 10 µM, compound concentration 10 uM, replicate 2
[9] = 48 h, 1 µM, compound concentration 1 uM, replicate 1
[10] = 48 h, 1 µM, compound concentration 1 uM, replicate 2
[11] = 48 h, 10 µM, compound concentration 10 uM, replicate 1
[12] = 48 h, 10 µM, compound concentration 10 uM, replicate 2

c1cn2cc(-c3ccc4cn[nH]c4c3)nc(Nc3ccc(N4CCOCC4)cc3)c2n1 [ENTOSPLETINIB]
Population Apoptotic (%) [1]: 60%
Population Fragmented Nuclei (%) [1]: 23%
Population Healthy Nuclei (%) [1]: 36%
Population Hoechst High Intensity Objects (%) [1]: 14%
Population Membrane Permeable-Phenotype (%) [1]: 20%
Population Mitochondria Different-Phenotype (%) [1]: 12%
Population Mitotic Cells (%) [1]: 39%
Population Normal (%) [1]: 85%
Population Pyknosed Nuclei (%) [1]: 40%
Population Tubulin-Different-Phenotype (%) [1]: 52%
Total Cell Count [1]: 81
Population Apoptotic (%) [2]: 40%
Population Fragmented Nuclei (%) [2]: 16%
Population Healthy Nuclei (%) [2]: 73%
Population Hoechst High Intensity Objects (%) [2]: 5%
Population Membrane Permeable-Phenotype (%) [2]: 10%
Population Mitochondria Different-Phenotype (%) [2]: 23%
Population Mitotic Cells (%) [2]: 60%
Population Normal (%) [2]: 94%
Population Pyknosed Nuclei (%) [2]: 9%
Population Tubulin-Different-Phenotype (%) [2]: 25%
Total Cell Count [2]: 59
Population Apoptotic (%) [3]: 51%
Population Fragmented Nuclei (%) [3]: 24%
Population Healthy Nuclei (%) [3]: 3%
Population Hoechst High Intensity Objects (%) [3]: 41%
Population Membrane Permeable-Phenotype (%) [3]: 14%
Population Mitochondria Different-Phenotype (%) [3]: 4%
Population Mitotic Cells (%) [3]: 48%
Population Normal (%) [3]: 58%
Population Pyknosed Nuclei (%) [3]: 72%
Population Tubulin-Different-Phenotype (%) [3]: 23%
Total Cell Count [3]: 1163
Population Apoptotic (%) [4]: 92%
Population Fragmented Nuclei (%) [4]: 30%
Population Healthy Nuclei (%) [4]: 2%
Population Hoechst High Intensity Objects (%) [4]: 25%
Population Membrane Permeable-Phenotype (%) [4]: 21%
Population Mitochondria Different-Phenotype (%) [4]: 82%
Population Mitotic Cells (%) [4]: 7%
Population Normal (%) [4]: 74%
Population Pyknosed Nuclei (%) [4]: 67%
Population Tubulin-Different-Phenotype (%) [4]: 78%
Total Cell Count [4]: 56
Population Apoptotic (%) [5]: 60%
Population Fragmented Nuclei (%) [5]: 25%
Population Healthy Nuclei (%) [5]: 57%
Population Hoechst High Intensity Objects (%) [5]: 11%
Population Membrane Permeable-Phenotype (%) [5]: 23%
Population Mitochondria Different-Phenotype (%) [5]: 7%
Population Mitotic Cells (%) [5]: 40%
Population Normal (%) [5]: 88%
Population Pyknosed Nuclei (%) [5]: 16%
Population Tubulin-Different-Phenotype (%) [5]: 51%
Total Cell Count [5]: 102
Population Apoptotic (%) [6]: 14%
Population Fragmented Nuclei (%) [6]: 14%
Population Healthy Nuclei (%) [6]: 74%
Population Hoechst High Intensity Objects (%) [6]: 4%
Population Membrane Permeable-Phenotype (%) [6]: 17%
Population Mitochondria Different-Phenotype (%) [6]: 15%
Population Mitotic Cells (%) [6]: 85%
Population Normal (%) [6]: 95%
Population Pyknosed Nuclei (%) [6]: 11%
Population Tubulin-Different-Phenotype (%) [6]: 21%
Total Cell Count [6]: 78
Population Apoptotic (%) [7]: 48%
Population Fragmented Nuclei (%) [7]: 22%
Population Healthy Nuclei (%) [7]: 3%
Population Hoechst High Intensity Objects (%) [7]: 44%
Population Membrane Permeable-Phenotype (%) [7]: 23%
Population Mitochondria Different-Phenotype (%) [7]: 4%
Population Mitotic Cells (%) [7]: 51%
Population Normal (%) [7]: 55%
Population Pyknosed Nuclei (%) [7]: 74%
Population Tubulin-Different-Phenotype (%) [7]: 47%
Total Cell Count [7]: 1126
Population Apoptotic (%) [8]: 89%
Population Fragmented Nuclei (%) [8]: 33%
Population Healthy Nuclei (%) [8]: 2%
Population Hoechst High Intensity Objects (%) [8]: 26%
Population Membrane Permeable-Phenotype (%) [8]: 8%
Population Mitochondria Different-Phenotype (%) [8]: 36%
Population Mitotic Cells (%) [8]: 10%
Population Normal (%) [8]: 73%
Population Pyknosed Nuclei (%) [8]: 64%
Population Tubulin-Different-Phenotype (%) [8]: 20%
Total Cell Count [8]: 65
Population Apoptotic (%) [9]: 75%
Population Fragmented Nuclei (%) [9]: 29%
Population Healthy Nuclei (%) [9]: 65%
Population Hoechst High Intensity Objects (%) [9]: 15%
Population Membrane Permeable-Phenotype (%) [9]: 18%
Population Mitochondria Different-Phenotype (%) [9]: 6%
Population Mitotic Cells (%) [9]: 25%
Population Normal (%) [9]: 84%
Population Pyknosed Nuclei (%) [9]: 4%
Population Tubulin-Different-Phenotype (%) [9]: 39%
Total Cell Count [9]: 104
Population Apoptotic (%) [10]: 33%
Population Fragmented Nuclei (%) [10]: 28%
Population Healthy Nuclei (%) [10]: 68%
Population Hoechst High Intensity Objects (%) [10]: 11%
Population Membrane Permeable-Phenotype (%) [10]: 9%
Population Mitochondria Different-Phenotype (%) [10]: 1%
Population Mitotic Cells (%) [10]: 66%
Population Normal (%) [10]: 88%
Population Pyknosed Nuclei (%) [10]: 2%
Population Tubulin-Different-Phenotype (%) [10]: 50%
Total Cell Count [10]: 116
Population Apoptotic (%) [11]: 43%
Population Fragmented Nuclei (%) [11]: 14%
Population Healthy Nuclei (%) [11]: 4%
Population Hoechst High Intensity Objects (%) [11]: 47%
Population Membrane Permeable-Phenotype (%) [11]: 14%
Population Mitochondria Different-Phenotype (%) [11]: 0%
Population Mitotic Cells (%) [11]: 56%
Population Normal (%) [11]: 52%
Population Pyknosed Nuclei (%) [11]: 80%
Population Tubulin-Different-Phenotype (%) [11]: 17%
Total Cell Count [11]: 1093
Population Apoptotic (%) [12]: 82%
Population Fragmented Nuclei (%) [12]: 24%
Population Healthy Nuclei (%) [12]: 6%
Population Hoechst High Intensity Objects (%) [12]: 64%
Population Membrane Permeable-Phenotype (%) [12]: 12%
Population Mitochondria Different-Phenotype (%) [12]: 12%
Population Mitotic Cells (%) [12]: 17%
Population Normal (%) [12]: 35%
Population Pyknosed Nuclei (%) [12]: 69%
Population Tubulin-Different-Phenotype (%) [12]: 46%
Total Cell Count [12]: 1794
